Assay results as given in publication PMC5292677 (Leukemia, 2016).

System: patients with myelofibrosis
Assay: Phase I safety: drug-related adverse events, DLTs, tolerability
Format: in vivo, human
Summary of the method: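 Design was 3+3 dose escalation of oral test compound QD (75–400 mg) or BID (100–400 mg) in 28-day cycles. AEs were graded by CTCAE v4.0 with causality, alongside labs, ECGs, vital signs and physical exams. A DLT was grade 4 cytopenia, other grade 3/4 hematologic toxicity, or grade 3/4 non-hematologic toxicity, excluding manageable GI events. The population was all patients dosed ≥1 time.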

C[C@H](Nc1cc(-c2cnn(C)c2)cc(Nc2cnccn2)n1)c1ccc(F)cc1 [NS-018]
2 (22) n (%): Drug-related diarrhea, all grade (200 mg QD (n=9)) | Drug-related vomiting, all grade (200 mg QD (n=9)) | Drug-related weight increased, all grade (200 mg QD (n=9))
3 patients: Patients who discontinued owing to AEs (beyond DLT) (300 mg BID)
2 (25) n (%): Drug-related nausea, all grade (250 mg BID (n=8)) | Drug-related thrombocytopenia, Grade 1/2 (250 mg BID (n=8))
1 patient: DLT: grade 3 QT prolongation (250 mg BID cohort)
2 (17) n (%): Drug-related diarrhea, all grade (200 mg BID (n=12)) | Drug-related anemia, Grade 3 (300 mg BID (n=12)) | Drug-related paresthesia, all grade (300 mg BID (n=12))
3 (25) n (%): Drug-related anemia, all grades (300 mg BID (n=12)) | Drug-related dizziness, all grade (300 mg BID (n=12)) | Drug-related thrombocytopenia, Grade 1/2 (300 mg BID (n=12))
3 (38) n (%): Drug-related thrombocytopenia, all grades (250 mg BID (n=8))
1 (13) n (%): Drug-related anemia, Grade 1/2 (250 mg BID (n=8)) | Drug-related anemia, all grades (250 mg BID (n=8)) | Drug-related esophageal reflux, all grade (250 mg BID (n=8)) | Drug-related nausea, grade 3 or 4 (250 mg BID (n=8)) | Drug-related thrombocytopenia, Grade 4 (250 mg BID (n=8))
1 (20) n (%): Drug-related thrombocytopenia, Grade 3 (100 mg BID (n=5)) | Drug-related thrombocytopenia, all grades (100 mg BID (n=5))
1 (13)/1 (13) n (%): Drug-related dizziness, all grade (250 mg BID (n=8)) | Drug-related dizziness, grade 3 or 4 (250 mg BID (n=8))
0 n (%): Drug-related anemia, all grades (75 mg QD (n=3)) | Drug-related diarrhea, all grade (75 mg QD (n=3)) | Drug-related dizziness, all grade (75 mg QD (n=3)) | Drug-related esophageal reflux, all grade (75 mg QD (n=3)) | Drug-related headache, all grade (75 mg QD (n=3)) | Drug-related nausea, all grade (75 mg QD (n=3)) | Drug-related paresthesia, all grade (75 mg QD (n=3)) | Drug-related thrombocytopenia, Grade 1/2 (75 mg QD (n=3)) | Drug-related thrombocytopenia, Grade 3 (75 mg QD (n=3)) | Drug-related vomiting, all grade (75 mg QD (n=3)) | Drug-related weight increased, all grade (75 mg QD (n=3)) | Drug-related anemia, all grades (100 mg BID (n=5)) | Drug-related diarrhea, all grade (100 mg BID (n=5)) | Drug-related dizziness, all grade (100 mg BID (n=5)) | Drug-related esophageal reflux, all grade (100 mg BID (n=5)) | Drug-related headache, all grade (100 mg BID (n=5)) | Drug-related nausea, all grade (100 mg BID (n=5)) | Drug-related paresthesia, all grade (100 mg BID (n=5)) | Drug-related thrombocytopenia, Grade 1/2 (100 mg BID (n=5)) | Drug-related thrombocytopenia, Grade 4 (100 mg BID (n=5)) | Drug-related vomiting, all grade (100 mg BID (n=5)) | Drug-related weight increased, all grade (100 mg BID (n=5)) | Drug-related anemia, all grades (125 mg QD (n=4)) | Drug-related diarrhea, all grade (125 mg QD (n=4)) | Drug-related dizziness, all grade (125 mg QD (n=4)) | Drug-related esophageal reflux, all grade (125 mg QD (n=4)) | Drug-related headache, all grade (125 mg QD (n=4)) | Drug-related nausea, all grade (125 mg QD (n=4)) | Drug-related paresthesia, all grade (125 mg QD (n=4)) | Drug-related thrombocytopenia, all grades (125 mg QD (n=4)) | Drug-related vomiting, all grade (125 mg QD (n=4)) | Drug-related weight increased, all grade (125 mg QD (n=4)) | Drug-related anemia, all grades (200 mg BID (n=12)) | Drug-related diarrhea, grade 3 or 4 (200 mg BID (n=12)) | Drug-related dizziness, grade 3 or 4 (200 mg BID (n=12)) | Drug-related esophageal reflux, all grade (200 mg BID (n=12)) | Drug-related headache, all grade (200 mg BID (n=12)) | Drug-related nausea, grade 3 or 4 (200 mg BID (n=12)) | Drug-related paresthesia, all grade (200 mg BID (n=12)) | Drug-related vomiting, all grade (200 mg BID (n=12)) | Drug-related weight increased, all grade (200 mg BID (n=12)) | Drug-related diarrhea, grade 3 or 4 (200 mg QD (n=9)) | Drug-related dizziness, all grade (200 mg QD (n=9)) | Drug-related esophageal reflux, all grade (200 mg QD (n=9)) | Drug-related headache, all grade (200 mg QD (n=9)) | Drug-related nausea, grade 3 or 4 (200 mg QD (n=9)) | Drug-related paresthesia, all grade (200 mg QD (n=9)) | Drug-related thrombocytopenia, all grades (200 mg QD (n=9)) | Drug-related vomiting, grade 3 or 4 (200 mg QD (n=9)) | Drug-related weight increased, grade 3 or 4 (200 mg QD (n=9)) | Drug-related anemia, Grade 3 (250 mg BID (n=8)) | Drug-related anemia, Grade 4 (250 mg BID (n=8)) | Drug-related diarrhea, all grade (250 mg BID (n=8)) | Drug-related esophageal reflux, grade 3 or 4 (250 mg BID (n=8)) | Drug-related headache, all grade (250 mg BID (n=8)) | Drug-related paresthesia, all grade (250 mg BID (n=8)) | Drug-related thrombocytopenia, Grade 3 (250 mg BID (n=8)) | Drug-related vomiting, all grade (250 mg BID (n=8)) | Drug-related weight increased, all grade (250 mg BID (n=8)) | Drug-related anemia, Grade 4 (300 mg BID (n=12)) | Drug-related diarrhea, grade 3 or 4 (300 mg BID (n=12)) | Drug-related dizziness, grade 3 or 4 (300 mg BID (n=12)) | Drug-related esophageal reflux, grade 3 or 4 (300 mg BID (n=12)) | Drug-related headache, all grade (300 mg BID (n=12)) | Drug-related nausea, grade 3 or 4 (300 mg BID (n=12)) | Drug-related thrombocytopenia, Grade 4 (300 mg BID (n=12)) | Drug-related vomiting, all grade (300 mg BID (n=12)) | Drug-related weight increased, grade 3 or 4 (300 mg BID (n=12))
38%: Rate of discontinuations owing to AEs (300 mg BID)
4 (33) n (%): Drug-related nausea, all grade (300 mg BID (n=12)) | Drug-related thrombocytopenia, all grades (300 mg BID (n=12))
1 (33) n (%): Drug-related thrombocytopenia, Grade 4 (75 mg QD (n=3)) | Drug-related thrombocytopenia, all grades (75 mg QD (n=3))
1 (11) n (%): Drug-related anemia, Grade 1/2 (200 mg QD (n=9)) | Drug-related anemia, all grades (200 mg QD (n=9)) | Drug-related nausea, all grade (200 mg QD (n=9))
1 (8) n (%): Drug-related dizziness, all grade (200 mg BID (n=12)) | Drug-related nausea, all grade (200 mg BID (n=12)) | Drug-related thrombocytopenia, Grade 1/2 (200 mg BID (n=12)) | Drug-related thrombocytopenia, all grades (200 mg BID (n=12)) | Drug-related anemia, Grade 1/2 (300 mg BID (n=12)) | Drug-related diarrhea, all grade (300 mg BID (n=12)) | Drug-related esophageal reflux, all grade (300 mg BID (n=12)) | Drug-related paresthesia, grade 3 or 4 (300 mg BID (n=12)) | Drug-related thrombocytopenia, Grade 3 (300 mg BID (n=12)) | Drug-related weight increased, all grade (300 mg BID (n=12))
